The species named for series [1] is Oryctolagus cuniculus. As to the kind of experiment: Antihypertensive activity in New Zealand rabbit assessed as reduction in intraocular pressure at 100 uM after 8 hrs relative to control. The format is functional. A digest of the protocol: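 Male New Zealand white rabbits (2.5 ± 0.5 kg). 100 μM, 10 μL applied unilaterally to the cornea; contralateral eye got the same volume of saline (0.9% NaCl). IOP read by rebound tonometer without anesthetic, twice before dosing, then followed up to 8 h. Blinded design. Mean ± SEM of 8–10 independent experiments.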

The nature of series [2]: Association constant pKa of the compound. The format is physicochemical.
Series [3] can be described thus: Chemical stability assessed as enzymatic stability at 100 uM after 20 mins in presence of human NTPDase3. The format is physicochemical. In outline:
(§1)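 Crude extracts of COS-7 cells transiently transfected with the NTPDase. Extract preincubated 3 min at 37 °C in Tris-Ringer buffer, pH 7.4. Substrate added at 100 μM final; reaction stopped at 20 min with malachite green. Released Pi read at 630 nm. Activity of untransfected-cell extract subtracted.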

Series [4] in a line: Chemical stability assessed as enzymatic stability at 100 uM after 20 mins in presence of human NTPDase1. The format is physicochemical. In outline: as §1
Series [5] in a line: Chemical stability assessed as enzymatic stability at 100 uM after 20 mins in presence of human NPP1. Type of series: physicochemical. A digest of the protocol: (§2)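 Human NPP1 or NPP3 extract was preincubated 3 min at 37 °C in 1 mM CaCl2, 140 mM NaCl, 5 mM KCl, 50 mM Tris pH 8.5. Nucleotide was added at 100 μM final. After 20 min the reaction was quenched into ice-cold 1 M perchloric acid and neutralised with KOH. Degradation was read by reverse-phase HPLC (TBA/EDTA/phosphate, pH 7.0).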

The nature of series [6]: Chemical stability assessed as enzymatic stability at 100 uM after 20 mins in presence of human NTPDase2. Type of series: physicochemical. In outline:
as §1

Another series has as its target P2Y purinoceptor 1 (Meleagris gallopavo, UniProt P49652). The experiment in a line: Agonist activity at turkey P2Y1 receptor expressed in human […] receptor assessed as induction of intracellular calcium mobilization. The format is functional, cell-based. For orientation: Calcium assays in cells follow changes in intracellular calcium, usually with a dye or a luminescent sensor.

A short description of series [7]: Chemical stability assessed as enzymatic stability at 100 uM after 20 mins in presence of human NTPDase8. The format is physicochemical. A digest of the protocol:
as §1

The subject of the next series is Serum. As to the kind of experiment: Half life in human serum. Type of series: ADME, cell-free. A digest of the protocol: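 Serum came from healthy volunteers' blood, held 12 h at 4 °C, centrifuged and stored at −80 °C. Nucleotide (4.5 μL of 40 mM stock) was incubated with 180 μL serum plus 540 μL RPMI-1640 at 37 °C for up to 24 h, sampled at 0.5–12 h intervals. Samples were heat-stopped at 80 °C, cleaned up by extraction and anion-exchange, then analysed by HPLC. Hydrolysis rate came from peak-area change over time.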

Series [8] is described as follows: Chemical stability assessed as enzymatic stability at 100 uM after 20 mins in presence of human NPP3. The format is physicochemical. In outline: as §2
Series [9] is filed under the species Oryctolagus cuniculus. The experiment in a line: Antihypertensive activity in New Zealand rabbit assessed as reduction in intraocular pressure at 1 nM to 100 uM after 8 hrs relative to control. The format is functional, Eye. A digest of the protocol:
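Male New Zealand white rabbits (2.5 ± 0.5 kg). 10 μL of 1 nM–100 μM solution instilled unilaterally on the cornea; contralateral eye got saline (0.9% NaCl, vehicle). IOP read by rebound tonometer without anesthetic, twice before dosing. Maximal response at each dose was plotted against concentration and fitted for pD2; EC50 taken as antilog of −pD2. One dose per animal per day, washout ≥2 days. Experimenter blinded.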

Series [10] in a line: Chemical stability assessed as half life of hydrolysis at pH 1.4. The format is physicochemical. To be noted: buffer. A digest of the protocol:
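Analogue (1.5 mg) in 0.2 M HCl/KCl buffer (0.8 mL), adjusted to pH 1.4, held at 37 °C for 1–31 days. Sampled at 1–24 h intervals and analysed by reverse-phase HPLC. Half-life derived from peak integration over time.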

Structures are written as SMILES. Active and inactive are the calls of the source.

Sequence of P2Y purinoceptor 1 (P49652 whole entry): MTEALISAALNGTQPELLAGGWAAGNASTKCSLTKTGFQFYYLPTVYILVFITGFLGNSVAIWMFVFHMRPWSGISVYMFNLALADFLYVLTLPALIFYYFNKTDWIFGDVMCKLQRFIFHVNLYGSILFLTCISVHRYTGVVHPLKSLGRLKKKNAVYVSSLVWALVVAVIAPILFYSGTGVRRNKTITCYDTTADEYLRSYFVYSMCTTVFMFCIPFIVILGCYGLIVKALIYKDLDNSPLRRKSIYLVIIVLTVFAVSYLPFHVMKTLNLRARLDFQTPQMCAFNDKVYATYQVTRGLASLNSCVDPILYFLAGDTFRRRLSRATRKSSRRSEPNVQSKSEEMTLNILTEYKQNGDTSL

The pKa is the negative logarithm of the acid dissociation constant. Broadly, the EC50 is the midpoint of the concentration-response curve. Consider `CSc1nc(N)c2ncn([C@@H]3O[C@H](COP(=O)(O)OP(=O)(O)C(F)(F)P(=O)(O)O)[C@@H](O)[C@H]3O)c2n1`, for which, in the series listed under Oryctolagus cuniculus [1] (Eye), the result was inactive. The pKa in series [2] worked out at 7. The Activity in series [3] is given as 2.6%; in [4], 2.6%; in series [5] it was 6.2%; in [6], 1.1%; in series [7], 5.2%; in series [8] it was 0.5%. In addition, the half-maximal effective concentration (EC50) on P2Y purinoceptor 1 (read-out: EC50) was 0.76 µM. This compound registered a t1/2 in the series on Serum of 12.4 h.

Regarding `CSc1nc(N)c2ncn([C@@H]3O[C@H](COP(=O)(O)OP(=O)(O)C(Cl)(Cl)P(=O)(O)O)[C@@H](O)[C@H]3O)c2n1`, the Activity is 32% in the series listed under Oryctolagus cuniculus [1]; 0.5% in [4]; 5.8% in series [5]; 0.5% in series [6]; 1.9% in series [8]. The pKa in [2] is 7. Further, at P2Y purinoceptor 1 (read-out: EC50), the EC50 stood at 9.54 µM.

On to `CSc1nc(N)c2ncn([C@@H]3O[C@H](COP(=O)(O)C(Cl)(Cl)P(=O)(O)O)[C@@H](O)[C@H]3O)c2n1`, for which, in the series filed under Oryctolagus cuniculus [1] (Eye), the outcome was Active. For the same compound, the pKa in series [2] is 7. For the same compound, the Activity in series [5] was determined as 3.3%; in series [6], 1.7%; in series [8], 1.8%. Moreover, on P2Y purinoceptor 1 (read-out: EC50), the 50% effective concentration (EC50) was found to be 3.1 µM. The pD2 in the series listed under Oryctolagus cuniculus [9] is 4.5.

Consider `CSc1nc(N)c2ncn([C@@H]3O[C@H](COP(=O)(O)C(F)(F)P(=O)(O)O)[C@@H](O)[C@H]3O)c2n1`, for which the outcome in the series listed under Oryctolagus cuniculus [1] (Eye) was Active. The pKa in [2] came to 7. The Activity in series [4] is on record as 1.3%; in [5], 3.9%; in [6], 2.4%; in series [7], 0.1%. The EC50 on P2Y purinoceptor 1 (read-out: EC50) was 0.98 µM. Also, the pD2 in the series filed under Oryctolagus cuniculus [9] was 5.1.

Broadly, the half-life is the time needed for the level to fall by half in the phase considered. In turn, `BP(=O)(OC[C@H]1O[C@@H](n2cnc3c(N)ncnc32)[C@H](O)[C@@H]1O)OP(=O)(O)CP(=O)(O)O` (stereo not given in full) gave a pKa in series [2] of 8.4. In addition, the half-life in series [10] was 19 h.

In series [2], `BP(=O)(OC[C@H]1O[C@@H](n2cnc3c(N)nc(SC)nc32)[C@H](O)[C@@H]1O)OP(=O)(O)CP(=O)(O)O` (stereo not given in full) showed a pKa of 8.4. In series [10], the half-life was 14.5 h.

As for `CSc1nc(N)c2ncn([C@@H]3O[C@H](COP(=O)(O)OP(=O)(O)CP(=O)(O)O)[C@@H](O)[C@H]3O)c2n1`, the Activity in the series filed under Oryctolagus cuniculus [1] is on record as 32%. Besides, in [10], the t1/2 was 65 h. In addition, in the series listed under Oryctolagus cuniculus [9], the pD2 amounted to 4.5.

The compound `BP(=O)(OC[C@H]1O[C@@H](n2cnc3c(N)nc(SC)nc32)[C@H](O)[C@@H]1O)OP(=O)(O)C(F)(F)P(=O)(O)O` (stereo in doubt; 10A) came in with a pKa in [2] of 7. The Activity in series [3] was found to be 4.4%; in series [4], 1%; in [5], 4%; in series [6], 1.8%; in series [7] it was 1.7%; in series [8], 10%. On P2Y purinoceptor 1, the EC50 entry was “Not Active”.

As for `BP(=O)(OC[C@H]1O[C@@H](n2cnc3c(N)nc(SC)nc32)[C@H](O)[C@@H]1O)OP(=O)(O)C(F)(F)P(=O)(O)O` (stereo in doubt; 10B), the Activity is 0.4% in series [4], 3.4% in series [5], 0.9% in series [6] and 3.2% in series [8]. Also, the EC50 at P2Y purinoceptor 1 (read-out: EC50) worked out at 2.13 µM.

On to `BP(=O)(OC[C@H]1O[C@@H](n2cnc3c(N)ncnc32)[C@H](O)[C@@H]1O)OP(=O)(O)C(Cl)(Cl)P(=O)(O)O` (stereo in doubt; 11A) [listing 1 of 2 here], for which the pKa in [2] stood at 7. Moreover, the Activity is on record as 2.6% in series [3]; 5.5% in [4]; 5.3% in series [5]; 1.3% in [6]; 4.4% in [7]. For the same compound, on P2Y purinoceptor 1, the half-maximal effective concentration (EC50) result was “Not Active”.

With `BP(=O)(OC[C@H]1O[C@@H](n2cnc3c(N)ncnc32)[C@H](O)[C@@H]1O)OP(=O)(O)C(Cl)(Cl)P(=O)(O)O` (stereo in doubt; 11A) [listing 2 of 2 here], the result in the series listed under Oryctolagus cuniculus [1] (Eye) was inactive.

With `BP(=O)(OC[C@H]1O[C@@H](n2cnc3c(N)ncnc32)[C@H](O)[C@@H]1O)OP(=O)(O)C(Cl)(Cl)P(=O)(O)O` (stereo in doubt; 11B) [listing 1 of 2 here], the Activity in series [3] stood at 3.1%; in series [4], 3.2%; in series [5], 3.3%; in [6], 1.4%; in [7] it was 4%. Moreover, at P2Y purinoceptor 1, the concentration for a half-maximal effect (EC50) result was “Not Active”.

For the compound `BP(=O)(OC[C@H]1O[C@@H](n2cnc3c(N)ncnc32)[C@H](O)[C@@H]1O)OP(=O)(O)C(Cl)(Cl)P(=O)(O)O` (stereo in doubt; 11B) [listing 2 of 2 here], the outcome in the series listed under Oryctolagus cuniculus [1] (Eye) was Active.

For `BP(=O)(OC[C@H]1O[C@@H](n2cnc3c(N)nc(SC)nc32)[C@H](O)[C@@H]1O)OP(=O)(O)C(Cl)(Cl)P(=O)(O)O` (stereo in doubt; 12A) [listing 1 of 2 here], in series [2], the pKa was 7. In addition, the Activity in series [3] stood at 0.3%; in series [4] it was 0.7%; in [5] it was 0.7%; in [6] it was 1.5%; in series [8] it was 5%. For the same compound, the EC50 on P2Y purinoceptor 1 (read-out: EC50) was 0.57 µM.

As for `BP(=O)(OC[C@H]1O[C@@H](n2cnc3c(N)nc(SC)nc32)[C@H](O)[C@@H]1O)OP(=O)(O)C(Cl)(Cl)P(=O)(O)O` (stereo in doubt; 12A) [listing 2 of 2 here], the result in the series listed under Oryctolagus cuniculus [1] (Eye) was Active.

In the case of `BP(=O)(OC[C@H]1O[C@@H](n2cnc3c(N)nc(SC)nc32)[C@H](O)[C@@H]1O)OP(=O)(O)C(Cl)(Cl)P(=O)(O)O` (stereo in doubt; 12B) [listing 1 of 2 here], the Activity in [5] came out at 4%; in series [7] it was 1.8%. The 50% effective concentration (EC50) at P2Y purinoceptor 1 (read-out: EC50) was 1.2 µM.

On to `BP(=O)(OC[C@H]1O[C@@H](n2cnc3c(N)nc(SC)nc32)[C@H](O)[C@@H]1O)OP(=O)(O)C(Cl)(Cl)P(=O)(O)O` (stereo in doubt; 12B) [listing 2 of 2 here], for which the outcome in the series listed under Oryctolagus cuniculus [1] (Eye) was Active.

As to `Nc1ncnc2c1ncn2[C@@H]1O[C@H](COP(=O)(O)OP(=O)(O)OP(=O)(O)O)[C@@H](O)[C@H]1O` [ADENOSINE TRIPHOSPHATE], the t1/2 with Serum was determined as 4.9 h.
